# Laboratory results from ChEMBL document CHEMBL4011658 (J Med Chem, 2017).
# Active and inactive are the calls of the source. No cut-off for these calls is given here.
# Key:
# Cryptococcus neoformans [1] = experiment: Induction of membrane permeabilization in Cryptococcus neoformans ATCC 350 assessed as increase in propidium iodide uptake at 0.39 ug/ml after 1 hr by confocal microscopic analysis; assay type: functional
# Cryptococcus neoformans [2] = experiment: Induction of morphological changes in Cryptococcus neoformans ATCC 350 assessed as cell wall breakage at 0.39 ug/ml after 1 hr by uranyl acetate/lead acetate staining based scanning electron microscopic analysis; assay type: functional
# Escherichia coli = experiment: Antibacterial activity against Escherichia coli ATCC 35218 after 16 to 20 hrs by alamar blue dye based CLSI method; assay type: functional
# Cryptococcus neoformans [3] = experiment: Disruption of plasma membrane in Cryptococcus neoformans ATCC 350 at 0.39 ug/ml after 1 hr by uranyl acetate/lead acetate staining based transmission electron microscopic analysis; assay type: functional
# Cryptococcus neoformans [4] = experiment: Synergistic antifungal activity against Cryptococcus neoformans ATCC 350 assessed as fold reduction in MIC in presence of amphotericin B by checkerboard method relative to control; assay type: functional
# [5] = Selectivity index, ratio of cytotoxicity against human SK-MEL cells to IC50 for Staphylococcus aureus ATCC 29213; assay type: toxicity, cell-based; conditions: read-out: Selectivity Index
# How it was run: (§1)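 Selectivity index is the ratio CTX/IC50. For CTX, cells were seeded at 25 000 per well and grown 24 h, then exposed to peptide up to 10 μg/mL for 48 h, with viability by neutral red uptake. […] The inoculum was 5 × 10^5 CFU/mL, with OD530 read before and after incubation.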
# Staphylococcus aureus [6] = experiment: Antibacterial activity against methicillin-resistant Staphylococcus aureus ATCC 33591 after 16 to 20 hrs by alamar blue dye based CLSI method; assay type: functional
# Aspergillus = experiment: Antifungal activity against Aspergillus; assay type: functional
# [7] = Selectivity index, ratio of cytotoxicity against pig LLC-PK1 cells to IC50 for Staphylococcus aureus ATCC 29213; assay type: toxicity, cell-based; conditions: read-out: Selectivity Index; how it was run: as §1
# [8] = Selectivity index, ratio of cytotoxicity against human SKOV3 cells to IC50 for Cryptococcus neoformans ATCC 90113; assay type: toxicity, cell-based; conditions: read-out: Selectivity Index
# Cryptococcus neoformans [9] = experiment: Synergistic antifungal activity against Cryptococcus neoformans ATCC 350 assessed as fold reduction in fluconazole MIC by checkerboard method relative to fluconazole alone; assay type: functional
# Cryptococcus neoformans [10] = experiment: Disruption of cell wall membrane in Cryptococcus neoformans ATCC 350 at 0.39 ug/ml after 1 hr by uranyl acetate/lead acetate staining based transmission electron microscopic analysis; assay type: functional
# [11] = Selectivity index, ratio of cytotoxicity against human BT549 cells to IC50 for Staphylococcus aureus ATCC 29213; assay type: toxicity, cell-based; conditions: read-out: Selectivity Index; how it was run: as §1
# Cryptococcus neoformans [12] = experiment: Synergistic antifungal activity against Cryptococcus neoformans ATCC 350 assessed as fold reduction in MIC in presence of fluconazole by checkerboard method relative to control; assay type: functional
# [13] = Selectivity index, ratio of cytotoxicity against African green monkey VERO cells to IC50 for Staphylococcus aureus ATCC 29213; assay type: toxicity, cell-based; conditions: read-out: Selectivity Index; how it was run: as §1
# [14] = Selectivity index, ratio of cytotoxicity against African green monkey VERO cells to IC50 for methicillin-resistant Staphylococcus aureus ATCC 33591; assay type: toxicity, cell-based; conditions: read-out: Selectivity Index
# How it was run: (§2)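 Selectivity index is the ratio CTX/IC50. For CTX, cells were seeded at 25 000 per well and grown 24 h, then given peptide up to 10 μg/mL for 48 h, with neutral red uptake read-out. […] OD530 was read before and after 16−20 h at 35 °C.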
# Candida = experiment: Antifungal activity against Candida; assay type: functional
# [15] = Selectivity index, ratio of cytotoxicity against pig LLC-PK1 cells to IC50 for Cryptococcus neoformans ATCC 90113; assay type: toxicity, cell-based; conditions: read-out: Selectivity Index
# [16] = Selectivity index, ratio of cytotoxicity against human SK-MEL cells to IC50 for Cryptococcus neoformans ATCC 90113; assay type: toxicity, cell-based; conditions: read-out: Selectivity Index
# [17] = Selectivity index, ratio of cytotoxicity against human SKOV3 cells to IC50 for methicillin-resistant Staphylococcus aureus ATCC 33591; assay type: toxicity, cell-based; conditions: read-out: Selectivity Index; how it was run: as §2
# BT-549 = experiment: Cytotoxicity against human BT549 cells assessed as reduction in cell viability after 48 hrs by neutral red uptake assay; assay type: cell-based; conditions: bt-549, 48 h
# How it was run: (§3)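 Cells seeded at 25 000 per well and grown 24 h to confluence, then exposed to peptides up to 10 μg/mL for 48 h; viability by modified neutral red uptake; doxorubicin positive control, DMSO negative control.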
# Staphylococcus aureus [18] = experiment: Antibacterial activity against Staphylococcus aureus ATCC 29213 after […] hrs by alamar blue dye based CLSI method; assay type: functional
# SK-MEL = experiment: Cytotoxicity against human SK-MEL cells assessed as reduction in cell viability after 48 hrs by neutral red uptake assay; assay type: cell-based; how it was run: as §3
# Cryptococcus neoformans [19] = experiment: Synergistic antifungal activity against Cryptococcus neoformans ATCC 350 assessed as fold reduction in amphotericin B MIC by checkerboard method relative to amphotericin B alone; assay type: functional
# Cryptococcus neoformans [20] = experiment: Synergistic antifungal activity against Cryptococcus neoformans ATCC 350 in presence of fluconazole by checkerboard method; assay type: functional
# Cryptococcus neoformans [21] = experiment: Synergistic antifungal activity against Cryptococcus neoformans ATCC 350 in presence of amphotericin B by checkerboard method; assay type: functional
# Cryptococcus neoformans [22] = experiment: Fungicidal activity against Cryptococcus neoformans ATCC 350 at 0.39 ug/ml up to 4 hrs by time kill assay; assay type: functional
# Cryptococcus neoformans [23] = experiment: Antifungal activity against Cryptococcus neoformans ATCC 350 after 70 to 74 hrs by alamar blue dye based CLSI method; assay type: functional
# Cryptococcus neoformans [24] = experiment: Induction of nuclear fragmentation in Cryptococcus neoformans ATCC 350 at 0.39 ug/ml after 1 hr by DAPI staining based confocal microscopic analysis; assay type: functional
# [25] = Selectivity index, ratio of cytotoxicity against African green monkey VERO cells to IC50 for Cryptococcus neoformans ATCC 90113; assay type: toxicity, cell-based; conditions: read-out: Selectivity Index
# [26] = Metabolic stability of the compound assessed as trypsin (unknown origin)-mediated compound hydrolysis at compound to trypsin ratio of 100 to 0.5 after 2 hrs by RP-HPLC analysis; assay type: ADME; conditions: human
# How it was run: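 Peptide:trypsin 100:0.5 mol/mol in 0.1 M NH4CO3, 0.1 mM CaCl2, pH 8.3, shaken at 37 °C, 200 rpm; aliquot analysed by RP-HPLC, retention time and peak intensity compared with untreated peptide; 2 h sampling per results text.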
# Cryptococcus neoformans [27] = experiment: Antifungal activity against Cryptococcus neoformans ATCC 90113 after 70 to 74 hrs by alamar blue dye based CLSI method; assay type: functional
# Vero = experiment: Cytotoxicity against African green monkey Vero cells assessed as reduction in cell viability after 48 hrs by neutral red uptake assay; assay type: cell-based; conditions: chlorocebus sabaeus; how it was run: as §3
# [28] = Selectivity index, ratio of cytotoxicity against human BT549 cells to IC50 for methicillin-resistant Staphylococcus aureus ATCC 33591; assay type: toxicity, cell-based; conditions: read-out: Selectivity Index; how it was run: as §2
# LLC-PK1 = experiment: Cytotoxicity against pig LLC-PK1 cells assessed as reduction in cell viability after 48 hrs by neutral red uptake assay; assay type: cell-based, Sus scrofa; conditions: llc-pk1, 48 h; how it was run: as §3
# [29] = Selectivity index, ratio of cytotoxicity against human SK-MEL cells to IC50 for methicillin-resistant Staphylococcus aureus ATCC 33591; assay type: toxicity, cell-based; conditions: read-out: Selectivity Index; how it was run: as §2
# [30] = Selectivity index, ratio of cytotoxicity against pig LLC-PK1 cells to IC50 for methicillin-resistant Staphylococcus aureus ATCC 33591; assay type: toxicity, cell-based; conditions: read-out: Selectivity Index; how it was run: as §2
# Cryptococcus neoformans [31] = experiment: Induction of membrane permeabilization in Cryptococcus neoformans ATCC 350 at 0.39 ug/ml after 1 hr using FITC labeled compound by confocal microscopic analysis; assay type: functional
# [32] = Selectivity index, ratio of cytotoxicity against human BT549 cells to IC50 for Cryptococcus neoformans ATCC 90113; assay type: toxicity, cell-based; conditions: read-out: Selectivity Index
# [33] = Selectivity index, ratio of cytotoxicity against human SKOV3 cells to IC50 for Staphylococcus aureus ATCC 29213; assay type: toxicity, cell-based; conditions: read-out: Selectivity Index; how it was run: as §1
# SK-OV-3 = experiment: Cytotoxicity against human SKOV3 cells assessed as reduction in cell viability after 48 hrs by neutral red uptake assay; assay type: cell-based; conditions: sk-ov-3, 48 h; how it was run: as §3
smiles,measurement,setting,value
COC(=O)[C@H](Cc1c[nH]c(-c2ccc(-c3ccccc3)cc2)n1)NC(=O)[C@H](Cc1c[nH]c2ccccc12)NC(=O)[C@@H](N)Cc1c[nH]c(-c2ccc(-c3ccccc3)cc2)n1,Activity,Cryptococcus neoformans [1],Active
same,Activity,Cryptococcus neoformans [2],Active
same,Activity,Escherichia coli,inactive
same,Activity,Cryptococcus neoformans [3],Active
same,fold change (FC),Cryptococcus neoformans [4],32
same,selectivity ratio,[5],> 3.9
same,IC50,Staphylococcus aureus [6],1.93 µg/mL
same,MBC,Staphylococcus aureus [6],10 µg/mL
same,MIC,Staphylococcus aureus [6],5 µg/mL
same,Activity,Aspergillus,inactive
same,selectivity ratio,[7],> 3.9
same,selectivity ratio,[8],> 28.6
same,fold change (FC),Cryptococcus neoformans [9],4
same,Activity,Cryptococcus neoformans [10],Active
same,selectivity ratio,[11],> 3.9
same,fold change (FC),Cryptococcus neoformans [12],16
same,selectivity ratio,[13],> 3.9
same,selectivity ratio,[14],> 5.18
same,Activity,Candida,inactive
same,selectivity ratio,[15],> 28.6
same,selectivity ratio,[16],> 28.6
same,selectivity ratio,[17],> 5.18
same,Activity,BT-549,> 10 µg/mL
same,IC50,Staphylococcus aureus [18],2.56 µg/mL
same,MBC,Staphylococcus aureus [18],> 20 µg/mL
same,MIC,Staphylococcus aureus [18],> 20 µg/mL
same,Activity,SK-MEL,> 10 µg/mL
same,fold change (FC),Cryptococcus neoformans [19],16
same,fractional inhibitory concentration index (FICI),Cryptococcus neoformans [20],0.308
same,fractional inhibitory concentration index (FICI),Cryptococcus neoformans [21],0.092
same,Activity,Cryptococcus neoformans [22],Active
same,MIC,Cryptococcus neoformans [23],0.44 µM
same,Activity,Cryptococcus neoformans [24],Active
same,selectivity ratio,[25],> 28.6
same,Stability,[26],Stable
same,IC50,Cryptococcus neoformans [27],0.35 µg/mL
same,MFC,Cryptococcus neoformans [27],0.63 µg/mL
same,MIC,Cryptococcus neoformans [27],0.63 µg/mL
same,Activity,Vero,> 10 µg/mL
same,selectivity ratio,[28],> 5.18
same,Activity,LLC-PK1,> 10 µg/mL
same,selectivity ratio,[29],> 5.18
same,selectivity ratio,[30],> 5.18
same,Activity,Cryptococcus neoformans [31],Active
same,selectivity ratio,[32],> 28.6
same,selectivity ratio,[33],> 3.9
same,Activity,SK-OV-3,> 10 µg/mL
